Results as given in ChEMBL document CHEMBL1143345, “Towards Gram-negative antivirulence drugs: new inhibitors of HldE kinase” (Bioorg Med Chem, 2009).
The source made the active and inactive calls. No cut-off for these calls is given here.

T1: Ribokinase (Escherichia coli K-12, UniProt P0A9J6)
T1 sequence (P0A9J6 whole entry): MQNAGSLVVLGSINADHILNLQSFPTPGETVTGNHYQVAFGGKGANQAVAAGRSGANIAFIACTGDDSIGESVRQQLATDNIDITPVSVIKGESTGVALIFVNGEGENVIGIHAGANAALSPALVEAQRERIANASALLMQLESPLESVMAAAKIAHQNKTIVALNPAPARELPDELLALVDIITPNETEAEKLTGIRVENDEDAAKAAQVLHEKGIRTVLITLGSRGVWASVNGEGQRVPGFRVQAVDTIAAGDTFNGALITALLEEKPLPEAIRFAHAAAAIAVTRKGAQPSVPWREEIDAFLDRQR


Experiments:
[1] = Inhibition of Escherichia coli O18:K1 C7 HldE by luminescent assay
Method in brief: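 His-tagged E. coli O18:K1 C7 HldE (3 nM) pre-incubated 30 min at room temperature with inhibitor (≤5% DMSO). Then H-7-P 0.2 uM and ATP 0.2 uM added for 40 min in pH 7.5 Hepes, 1 mM MnCl2, 25 mM KCl, 0.012% Triton X-100, 1 mM DTT. ATP depletion read by luciferase luminescence; IC50 from 6–10 concentrations, means of three experiments.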

[2] = Inhibition of Neisseria meningitidis 2C43 HldA by luminescent assay
Method in brief: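 His-tagged N. meningitidis 2C43 HldA (20 nM) pre-incubated 30 min at room temperature with inhibitor, then H-7-P 0.2 uM and ATP 0.2 uM added for 40 min. Buffer pH 7.5 Hepes, 1 mM MnCl2, 25 mM KCl, 0.012% Triton X-100, 1 mM DTT. Residual ATP measured by luciferase/luciferin luminescence; IC50 fitted from 6–10 concentrations.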

Ribokinase = target: T1, Ribokinase; assay: Inhibition of Escherichia coli K12 MG1655 ribokinase by luminescent assay
Method in brief: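 His-tagged E. coli K12 MG1655 ribokinase (0.6 nM) in pH 7.5 Hepes buffer with 1 mM MnCl2, 25 mM KCl, 0.012% Triton X-100, 1 mM DTT. Inhibitor pre-incubated 30 min at room temperature, then D-ribose 3 uM and ATP 3 uM added for 40 min. Remaining ATP detected by luciferase/luciferin luminescence; IC50 fitted from 6–10 concentrations.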

Escherichia coli [3] = assay: Activity of Escherichia coli O18:K1 C7 HldE in presence of 50 uM ATP
Method in brief: (§1)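 His-tagged E. coli O18:K1 C7 HldE kinase steady-state kinetics, pH 7.5 with 1 mM MnCl2, 25 mM KCl, 5% DMSO. H-7-P Km measured at fixed ATP 50 uM or 0.3 uM; ADP formation followed by PK/LDH-coupled NADH fluorescence (ex 360, em 520 nm), read kinetically; values ± SD.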

Escherichia coli [4] = assay: Activity of Escherichia coli O18:K1 C7 HldE in presence of 0.3 uM ATP; method in brief: as §1
Escherichia coli [5] = assay: Activity of Escherichia coli O18:K1 C7 HldE in presence of 1.8 uM D-glycero-D-manno-heptose-7-phosphate
Method in brief: (§2)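 His-tagged HldE, Ni-NTA purified, steady-state kinetics with ATP varied at fixed H-7-P. Conditions are pH 7.5 with 1 mM MnCl2, 25 mM KCl and 5% DMSO in Hepes/Triton X-100/DTT buffer. ADP is detected by a pyruvate kinase/lactate dehydrogenase coupled system, reading NADH fluorescence kinetically (ex 360, em 520 nm). Values ± SD.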

Escherichia coli [6] = assay: Activity of Escherichia coli O18:K1 C7 HldE in presence of 0.2 uM D-glycero-D-manno-heptose-7-phosphate; method in brief: as §2
Neisseria meningitidis = assay: Activity of Neisseria meningitidis 2C43 HldA in presence of 0.2 uM D-glycero-D-manno-heptose-7-phosphate
Method in brief: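 His-tagged HldA, Ni-NTA purified, at 20 nM with 0.2 µM H-7-P and ATP. Buffer is 50 mM Hepes pH 7.5, 1 mM MnCl2, 25 mM KCl, 0.012% Triton X-100 and 1 mM DTT. Reaction runs 40 min at room temperature. ATP depletion is read by luciferase/D-luciferin luminescence.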

[7] = Inhibition of Escherichia coli O18:K1 C7 HldE by fluorescent assay
Method in brief: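 Coupled fluorescent HldE-kinase assay: His-tagged E. coli O18:K1 C7 HldE (66 pM), 30 min inhibitor pre-incubation at room temperature, then H-7-P 1 uM, ATP 50 uM with PK/PEP/LDH/NADH. pH 7.5 Hepes, 1 mM MnCl2, 25 mM KCl, 0.012% Triton X-100, 1 mM DTT. NADH fluorescence read kinetically; Ki derived, substrate levels varied for competition.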

Escherichia coli [8] = assay: Inhibition of Escherichia coli O18:K1 C7 HldE in presence of Triton-X100 by luminescent assay
Escherichia coli [9] = assay: Inhibition of Escherichia coli O18:K1 C7 HldE in presence of D-glycero-D-manno-heptose-7-phosphate by luminescent assay
[10] = compound: Nc1ncnc2c1ncn2[C@@H]1O[C@H](COP(=O)(O)OP(=O)(O)OP(=O)(O)O)[C@@H](O)[C@H]1O; assay: Activity of Escherichia coli K12 MG1655 ribokinase in presence of 3 uM D-ribose; conditions: Escherichia coli K-12
Method in brief: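 His-tagged ribokinase, Ni-NTA purified, at 0.6 nM with 3 µM D-ribose and ATP. Buffer is 50 mM Hepes pH 7.5, 1 mM MnCl2, 25 mM KCl, 0.012% Triton X-100 and 1 mM DTT. Reaction runs 40 min at room temperature. ATP depletion is read by luciferase/D-luciferin luminescence. Values ± SD.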

Row | Molecule | IC50 [1] | other results
1 | Cc1nc(-c2cccc(S(C)(=O)=O)c2)sc1C(=O)N(CC(=O)O)Cc1nc2ccccc2s1 | 75 µM | 
2 | Cc1nc(-c2ccc3[nH]ccc3c2)sc1C(=O)N(CC(=O)O)Cc1nc2ccccc2s1 | 0.33 µM | IC50 [2]: 8.5 µM; IC50 (Ribokinase): > 100 µM
3 | Cc1oc(-c2ccccc2)nc1C(=O)N(CC(=O)O)Cc1cccnc1 | > 300 µM | 
4 | COc1cccc(-c2nc(C)c(C(=O)N(CC(=O)O)Cc3ccccn3)o2)c1 | 17 µM | 
5 | O=C(O)CN(Cc1ccccn1)C(=O)c1ccc(-c2ccccc2)cc1 | > 300 µM | 
6 | O=C(O)CN(Cc1ccccn1)C(=O)c1ccc(-c2ccccc2)o1 | 100 µM | 
7 | Cc1oc(-c2ccccc2)cc1C(=O)N(CC(=O)O)Cc1ccccn1 | 42 µM | 
8 | CC(=O)c1cccc(-c2nc(C)c(C(=O)N(CC(=O)O)Cc3ccccn3)s2)c1 | 216 µM | 
9 | Cc1oc(-c2cccc(NC(=O)C3CC3)c2)nc1C(=O)N(CC(=O)O)Cc1ccccn1 | 14 µM | 
10 | Cc1nc(-c2ccccc2)oc1C(=O)N(CC(=O)O)Cc1ccccc1N | > 300 µM | 
11 | O=P(O)(O)OC[C@@H](O)[C@H]1OC(O)[C@@H](O)[C@@H](O)[C@@H]1O (stereo partly drawn) |  | Km (Escherichia coli [3]): 0.6 µM; Km (Escherichia coli [4]): 0.23 µM
12 | Cc1oc(-c2cccc(N)c2)nc1C(=O)N(CC(=O)O)Cc1ccccn1 | 153 µM | 
13 | Cc1oc(-c2cccc(C(F)(F)F)c2)nc1C(=O)N(CC(=O)O)Cc1ccccn1 | 35 µM | 
14 | Cc1oc(-c2ccc(Br)cc2)nc1C(=O)N(CC(=O)O)Cc1ccccn1 | 27 µM | 
15 | Cc1oc(-c2ccccc2)nc1C(=O)N(CC(=O)O)Cc1ccco1 | > 300 µM | 
16 | Cc1oc(-c2ccc(N)cc2)nc1C(=O)N(CC(=O)O)Cc1ccccn1 | 22 µM | 
17 | Cc1nc(-c2cccc([N+](=O)[O-])c2)sc1C(=O)N(CC(=O)O)Cc1nc2ccccc2s1 | 0.5 µM | IC50 [2]: 75 µM; IC50 (Ribokinase): > 300 µM
18 | Cc1oc(-c2ccccc2Br)nc1C(=O)N(CC(=O)O)Cc1ccccn1 | 44 µM | 
19 | Cc1oc(-c2ccccc2[N+](=O)[O-])nc1C(=O)N(CC(=O)O)Cc1ccccn1 | 141 µM | 
20 | Nc1ncnc2c1ncn2[C@@H]1O[C@H](COP(=O)(O)OP(=O)(O)OP(=O)(O)O)[C@@H](O)[C@H]1O |  | Km (Escherichia coli [5]): 147 µM; Km (Escherichia coli [6]): > 0.8 µM; Km (Neisseria meningitidis): > 0.4 µM
21 | Cc1oc(-c2cccc(N3CCOCC3)c2)nc1C(=O)N(CC(=O)O)Cc1ccccn1 | 70 µM | 
22 | COc1cccc(-c2nc(C(=O)N(CC(=O)O)Cc3ccccn3)c(C)o2)c1 | 15 µM | IC50 [2]: > 300 µM; IC50 (Ribokinase): > 300 µM
23 | Cc1oc(-c2ccc([N+](=O)[O-])cc2)nc1C(=O)N(CC(=O)O)Cc1ccccn1 | 151 µM | 

Row | Molecule | IC50 [1] | other results
24 | COc1cc(-c2nc(C)c(C(=O)N(CC(=O)O)Cc3nc4ccccc4s3)s2)ccc1N | 0.26 µM | 
25 | COc1cccc(-c2nc(C(=O)N(CC(=O)O)Cc3ccc4ccccc4n3)c(C)o2)c1 | 12 µM | 
26 | COc1ccc(-c2nc(C(=O)N(CC(=O)O)Cc3ccccn3)c(C)o2)cc1 | 75 µM | 
27 | Cc1oc(-c2ccccc2)nc1C(=O)N(CC(=O)O)Cc1ccccn1 | 51 µM | 
28 | Cc1oc(-c2cccc(-c3ccn[nH]3)c2)nc1C(=O)N(CC(=O)O)Cc1nc2ccccc2s1 | 0.11 µM | 
29 | Cc1onc(-c2ccccc2)c1C(=O)N(CC(=O)O)Cc1ccccn1 | > 300 µM | 
30 | Cc1oc(-c2ccc(C(F)(F)F)cc2)nc1C(=O)N(CC(=O)O)Cc1ccccn1 | 142 µM | 
31 | COc1cccc(-c2nc(C)c(C(=O)N(CC(=O)O)Cc3nc4ccccc4s3)o2)c1 | 0.27 µM | IC50 [2]: 6 µM; IC50 (Ribokinase): > 300 µM
32 | Cc1oc(-c2cccc([N+](=O)[O-])c2)nc1C(=O)N(CC(=O)O)Cc1ccccn1 | 5.8 µM | IC50 [2]: > 300 µM; IC50 (Ribokinase): > 300 µM
33 | Cc1oc(-c2ccccc2)nc1C(=O)N(CC(=O)O)Cc1nccs1 | 110 µM | 
34 | Cc1nc(-c2ccccc2)sc1C(=O)N(CC(=O)O)Cc1ccccn1 | 52 µM | 
35 | Cc1nc(-c2ccccc2)oc1C(=O)N(CC(=O)O)Cc1ccccn1 | 69 µM | Ki [7]: 38 µM; Activity (Escherichia coli [8]): Active; Activity (Escherichia coli [9]): Active
36 | Cn1nc(-c2ccccc2)cc1C(=O)N(CC(=O)O)Cc1ccccn1 | 57 µM | 
37 | Cc1oc(-c2ccccc2)nc1C(=O)N(CC(=O)O)Cc1ccncc1 | > 300 µM | 
38 | Cc1oc(-c2cccc(Br)c2)nc1C(=O)N(CC(=O)O)Cc1ccccn1 | 10 µM | 
39 | Cc1oc(-c2ccccc2N)nc1C(=O)N(CC(=O)O)Cc1ccccn1 | 31 µM | 
40 | Cc1nc(-c2ccc3ccccc3c2)sc1C(=O)N(CC(=O)O)Cc1nc2ccccc2s1 | 0.48 µM | IC50 [2]: 12 µM; IC50 (Ribokinase): > 33 µM
41 | COc1cccc(-c2nc(C)c(C(=O)N(CC(=O)O)Cc3nc4ccccc4s3)s2)c1 | 0.42 µM | 
42 | Cc1oc(-c2ccccc2)nc1C(=O)N(CC(=O)O)Cc1ccccc1 | > 300 µM | 
43 | CC(=O)Nc1cccc(-c2nc(C(=O)N(CC(=O)O)Cc3ccccn3)c(C)o2)c1 | 28 µM | 
44 | Cc1nc(-c2ccc(N)c([N+](=O)[O-])c2)sc1C(=O)N(CC(=O)O)Cc1ccccn1 | 13 µM | 
45 | Ribokinase (Escherichia coli K-12), P0A9J6 (protein) MQNAGSLVVLGSINADHILNLQSFPTPGETVTGNHYQVAFGGKGANQAVAAGRSGANIAFIACTGDDSIGESVRQQLATDNIDITPVSVIKGESTGVALIFVNGEGENVIGIHAGANAALSPALVEAQRERIANASALLMQLESPLESVMAAAKIAHQNKTIVALNPAPARELPDELLALVDIITPNETEAEKLTGIRVENDEDAAKAAQVLHEKGIRTVLITLGSRGVWASVNGEGQRVPGFRVQAVDTIAAGDTFNGALITALLEEKPLPEAIRFAHAAAAIAVTRKGAQPSVPWREEIDAFLDRQR |  | Km [10]: 18 µM
